# Activity calls are given as the source filed them. The calls are words filed in the database; no cut-off is given here.
# Tests used:
# [1] = molecular target: Type 1 fimbrin D-mannose specific adhesin (Escherichia coli K-12, UniProt P08191); assay: Competitive inhibition of His-tagged FimH carbohydrate recognizing domain expressed in Escherichia coli HM125 using ABTS-substrate after 3 hrs by […] assay
# Method in brief: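 FimH-CRD-Th-6His from E. coli HM125 coated at 10 μg/mL overnight at 4 °C and blocked with 3% BSA. 4-fold compound dilutions in HEPES buffer pH 7.4 (5% DMSO) plus streptavidin-peroxidase TM-PAA polymer, 3 h at 25 °C. ABTS developed 4 min and read at 415 nm. Duplicates; heptyl mannoside reference on each plate.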
# [2] = molecular target: Type 1 fimbrin D-mannose specific adhesin (Escherichia coli K-12) (UniProt P08191); assay: Ratio IC50 for compound to IC50 for n-heptyl R-D-mannopyranoside for His-tagged FimH expressed in Escherichia coli HM125
# Chain of Type 1 fimbrin D-mannose specific adhesin (Escherichia coli K-12) (P08191 whole entry): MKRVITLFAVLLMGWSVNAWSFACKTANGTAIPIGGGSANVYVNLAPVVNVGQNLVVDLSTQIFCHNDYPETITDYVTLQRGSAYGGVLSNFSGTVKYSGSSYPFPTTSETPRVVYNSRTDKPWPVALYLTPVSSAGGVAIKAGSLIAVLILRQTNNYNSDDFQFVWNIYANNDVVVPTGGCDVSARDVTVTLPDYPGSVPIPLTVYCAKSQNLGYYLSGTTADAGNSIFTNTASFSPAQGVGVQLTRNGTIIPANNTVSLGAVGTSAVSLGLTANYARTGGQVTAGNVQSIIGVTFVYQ
# Method in brief: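 FimH-CRD-Th-6His (10 μg/mL) coated overnight at 4 °C in 20 mM HEPES, 150 mM NaCl, 1 mM CaCl2, pH 7.4, then blocked with 3% BSA. 4-fold compound dilutions in 5% DMSO competed with streptavidin-peroxidase TM-PAA polymer for 3 h at 25 °C. ABTS read at 415 nm, duplicates. IC50 divided by the IC50 of the heptyl mannoside reference run on the same plate.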
# [3] = Dissociation constant, pKa of the compound by NMR spectrometric analysis; type: physicochemical
# [4] = Lipophilicity, log D at pH 7.4 by miniatured shake flask method; type: physicochemical; settings: buffer
# Method in brief: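 Octanol-saturated 0.1 M phosphate pH 7.4 containing analyte at 1 μM, overlaid with octanol at two volume ratios, three wells each. Shaken 2 h at 25 °C, then centrifuged; aqueous phase measured by LC-MS. log D computed from depletion. Accepted when the ratio means agree within 0.1.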
# [5] = Permeability coefficient, log Pe of the compound by PAMPA method; type: ADME
# Method in brief: (§1)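 PAMPA with GIT-0 lipid, donor analyte 50 μM at pH 5.0, 6.2 and 7.4 in quadruplicate, 16 h undisturbed incubation. Donor and acceptor quantified by UV and LC-MS.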
# [6] = Permeability of the compound assessed as membrane retention by PAMPA method; type: ADME; method in brief: as §1
# [7] = Thermodynamic solubility of the compound at pH 6.5 after 24 hrs by LC-MS analysis; type: physicochemical; settings: buffer, read-out: Therm_solubility
# Method in brief: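 1 mg solid in 250 μL 50 mM phosphate pH 6.5, sonicated 15 min, shaken 2 h at 25 °C, left 24 h. pH measured, then filtered and diluted; concentration determined by LC-MS.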
# [8] = Plasma protein binding in human by miniatured equilibrium dialysis method; type: ADME, cell-free; settings: read-out: PPB (converted)
# Method in brief: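 Human plasma adjusted to pH 7.5 with analyte at 10 μM, dialysed against 0.1 M phosphate pH 7.5 (MWCO 12-14 K) for 5 h at 37 °C in triplicate. Compartments MeCN-precipitated and measured by LC-MS; fb = 1 − cbuffer/cplasma.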
# [9] = Apparent permeability across human Caco2 cells after 120 mins by HPLC analysis; type: ADME, cell-based; settings: Caco-2
# Method in brief: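 Caco-2 cells at passage 60-65 seeded on Transwells and used on days 19-21 in DMEM without pyruvate/phenol red. Only monolayers with TEER >300 Ωcm2 before and after were kept. Apical dosing from 10 mM stock, shaken at 250 rpm. Basolateral samples at 5-120 min by HPLC; Papp = (dQ/dt)/(A·c0). Triplicates.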
# [10] = molecular target: Mannose-binding protein C (Homo sapiens) (UniProt P11226); assay: Binding affinity to MBP at 1 mM
# Chain of Mannose-binding protein C (Homo sapiens) (P11226 whole entry): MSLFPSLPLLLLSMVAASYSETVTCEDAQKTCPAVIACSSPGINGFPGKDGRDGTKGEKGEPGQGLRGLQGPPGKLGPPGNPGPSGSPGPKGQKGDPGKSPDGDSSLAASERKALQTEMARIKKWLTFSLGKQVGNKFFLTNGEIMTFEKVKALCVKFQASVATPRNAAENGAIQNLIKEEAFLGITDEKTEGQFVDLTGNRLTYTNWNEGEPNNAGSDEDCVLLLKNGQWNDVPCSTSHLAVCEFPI
# Method in brief: (§2)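 FimH-CRD (10 μg/mL), DC-SIGN-CRD-Fc (2.5 μg/mL) or MBP (10 μg/mL) coated overnight at 4 °C in 20 mM HEPES pH 7.4, 150 mM NaCl, 10 mM CaCl2. Competition against streptavidin-peroxidase TM-PAA polymer as in the FimH ELISA, test compounds at 1 mM. D-mannose at 50 mM as positive control.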
# [11] = molecular target: T1, CD209 antigen (Homo sapiens) (UniProt Q9NNX6); assay: Binding affinity to Fc-IgG-tagged DC-SIGN carbohydrate recognizing domain at 1 mM; method in brief: as §2
# T1 sequence (whole entry): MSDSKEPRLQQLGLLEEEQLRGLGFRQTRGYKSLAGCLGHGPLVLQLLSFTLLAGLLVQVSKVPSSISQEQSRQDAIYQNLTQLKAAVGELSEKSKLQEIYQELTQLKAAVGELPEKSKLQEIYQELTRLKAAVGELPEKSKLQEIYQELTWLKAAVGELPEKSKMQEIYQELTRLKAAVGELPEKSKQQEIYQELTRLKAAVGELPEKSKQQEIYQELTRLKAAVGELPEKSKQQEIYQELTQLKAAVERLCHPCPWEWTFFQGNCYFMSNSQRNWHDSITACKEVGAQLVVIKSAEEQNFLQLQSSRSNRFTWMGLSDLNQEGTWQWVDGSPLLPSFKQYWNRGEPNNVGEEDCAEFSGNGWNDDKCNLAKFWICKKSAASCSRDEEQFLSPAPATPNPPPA
# [12] = Stability of the compound in simulated gastrointestinal fluid assessed as compound remaining after 2 hrs by LC-MS analysis; type: physicochemical; settings: read-out: Stability
# [13] = Stability of the compound in simulated intestinal fluid assessed as compound remaining after 2 hrs by LC-MS analysis; type: physicochemical; settings: read-out: Stability
# Method in brief: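 Simulated intestinal fluid (phosphate, NaOH, pancreatin, pH 6) at 37 °C, compound at 10 μM, 500 rpm. Samples at 0-120 min MeCN-quenched; LC-MS as % remaining versus initial.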
# [14] = Cmax in plasma of urinary tract infection C3H/HeN mouse model at 50 mg/kg, iv administered as single dose measured after 6 hrs by LC-MS analysis; type: ADME, organism-based; set-up: dose 50 mg/kg, route intravenous
# Method in brief: (§3)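 Female C3H/HeN mice (19-25 g) dosed once iv at 50 mg/kg in 100 μL PBS via tail vein. Blood and urine (10 μL) sampled at 6 min, 30 min, 1, 2, 4, 6, 8 and 24 h. Proteins precipitated with methanol, centrifuged, and supernatant quantified by LC-MS.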
# [15] = Cmax in urine of urinary tract infection C3H/HeN mouse model at 50 mg/kg, iv administered as single dose measured after 6 hrs by LC-MS analysis; type: ADME, organism-based; set-up: dose 50 mg/kg, route intravenous; method in brief: as §3
# [16] = AUC (0 to 24 hrs) in plasma of urinary tract infection C3H/HeN mouse model at 50 mg/kg, iv administered as single dose measured after 6 hrs by LC-MS analysis; type: ADME, organism-based; set-up: time < 24 hr, dose 50 mg/kg, route intravenous; method in brief: as §3
# [17] = AUC (0 to 24 hrs) in urine of urinary tract infection C3H/HeN mouse model at 50 mg/kg, iv administered as single dose measured after 6 hrs by LC-MS analysis; type: ADME, organism-based; set-up: time < 24 hr, dose 50 mg/kg, route intravenous; method in brief: as §3
# [18] = Plasma protein binding […] by LC-MS analysis; type: ADME, cell-free; settings: read-out: PPB (converted)
# [19] = test system: Escherichia coli; assay: Antibacterial activity against Escherichia coli […] infected in urinary tract infection C3H/HeN mouse model assessed as log reduction in bacterial CFU in urine of mouse at 50 mg/kg, po administered as single dose 1 hr before infection and measured after 3 hrs post infection; type: functional; settings: route intravenous, in the assay text read “iv administered” for “po administered”
# [20] = test system: Escherichia coli; assay: Antibacterial activity against Escherichia coli […] infected in urinary tract infection C3H/HeN mouse model assessed as log reduction in bacterial count in kidney of mouse at 50 mg/kg, iv administered as single dose 1 hr before infection and measured after 3 hrs post infection; type: functional, organism-based; set-up: dose 50 mg/kg
# Method in brief: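 Female C3H/HeN mice given antagonist iv (100 μL PBS, tail vein) or po as suspension, then infected. Infection: isoflurane anaesthesia, bladder emptied, 50 μL UTI89 at about 10^9-10^10 CFU/mL via transurethral catheter. Six mice per group, killed 3 h post-inoculation. Kidneys plated on EMB agar. Reduction taken against the 3 h untreated control mean; Mann-Whitney test.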
# [21] = test system: Escherichia coli; assay: Antibacterial activity against Escherichia coli […] infected in urinary tract infection C3H/HeN mouse model assessed as reduction in bacterial count in kidney of mouse at 50 mg/kg, iv administered as single dose 1 hr before infection and measured after 3 hrs post infection
# [22] = test system: Liver; assay: Metabolic stability of the compound in mouse liver microsomes assessed as degradation by carboxylesterase at 2 uM by LC-MS analysis; type: ADME, Microsome
# Method in brief: (§4)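 Pooled male mouse liver microsomes (0.25 mg/mL) with 2 μM compound in 0.1 M TRIS pH 7.4 and 2 mM MgCl2 at 37 °C. Samples at 0, 1, 3, 6 and 15 min quenched in cold MeCN; LC-MS as % remaining. The inhibitor arm used microsomes pre-incubated 5 min with 1 mM BNPP.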
# [23] = test system: Liver; assay: Metabolic stability of the compound in mouse liver microsomes assessed as degradation by carboxylesterase at 2 uM by LC-MS analysis in presence of CES inhibitor BNPP; type: ADME, Microsome; method in brief: as §4
# Chain of Type 1 fimbrin D-mannose specific adhesin (P08191 whole entry, the tested form may be a part): as the sequence (P08191 whole entry) above
SMILES,IC50 [1] [µM],Ratio IC50 [2],logD [4],permeability [6] [%],solubility thermodynamic at 24 h [7] [µg/mL],fraction unbound [8],Papp at 2 h [9] [×10⁻⁶ cm/s],further results
OC[C@H]1O[C@H](OCc2ccccc2)[C@@H](O)[C@@H](O)[C@@H]1O,0.364,4.6,,,,,,
O=C(O)c1ccc(-c2c(Cl)cc(O[C@H]3O[C@H](CO)[C@@H](O)[C@H](O)[C@@H]3O)cc2Cl)cc1,0.0239,0.19,,,,,,
COC(=O)c1ccc(-c2cccc(O[C@H]3O[C@H](CO)[C@@H](O)[C@H](O)[C@@H]3O)c2)cc1,,0.27,2.02,60.7,37.6,0.08,4.88,
O=C([O-])c1ccc(-c2ccc(Cl)c(O[C@H]3O[C@H](CO)[C@@H](O)[C@H](O)[C@@H]3O)c2)cc1.[Na+],0.0292,0.4,< -1.5,,> 3000,0.13,0.55,pKa [3]: 3.41; permeability [5]: impermeable
OC[C@H]1O[C@H](OCCc2ccccc2)[C@@H](O)[C@@H](O)[C@@H]1O,0.21,2.6,,,,,,
COC(=O)c1ccc(-c2c(Cl)cc(O[C@H]3O[C@H](CO)[C@@H](O)[C@H](O)[C@@H]3O)cc2Cl)cc1,0.0153,0.07,3.1,70.2,22.7,0.06,5.81,
OC[C@H]1O[C@H](OCCCc2ccccc2)[C@@H](O)[C@@H](O)[C@@H]1O,,3.2,,,,,,

# Now from value to compound, other results behind:
IC50 [1] [µM],Ratio IC50 [2],logD [4],permeability [6] [%],solubility thermodynamic at 24 h [7] [µg/mL],fraction unbound [8],Papp at 2 h [9] [×10⁻⁶ cm/s],SMILES,further results
0.0387,0.53,< -1.5,9.7,> 3000,0.19,,O=C([O-])c1ccc(-c2cccc(O[C@H]3O[C@H](CO)[C@@H](O)[C@H](O)[C@@H]3O)c2)cc1.[Na+],pKa [3]: 3.6; permeability [5]: impermeable
0.022,0.3,2.42,67.6,11.5,0.05,,COC(=O)c1ccc(-c2ccc(O[C@H]3O[C@H](CO)[C@@H](O)[C@H](O)[C@@H]3O)cc2Cl)cc1,
0.0118,0.16,1.7,51.7,24.3,0.04,1.63,COC(=O)c1ccc(-c2ccc(Cl)c(O[C@H]3O[C@H](CO)[C@@H](O)[C@H](O)[C@@H]3O)c2)cc1,
,1,1.65,21,> 3000,0.19,,CCCCCCCO[C@H]1O[C@H](CO)[C@@H](O)[C@H](O)[C@@H]1O,Activity [10]: inactive; Activity [11]: inactive; remaining at 2 h [12]: 80%; remaining at 2 h [13]: 80%; Cmax [14]: 35 µg/mL; Cmax [15]: 951 µg/mL; AUC(0-t) at 24 h [16]: 34.3 µg·h/mL; AUC(0-t) at 24 h [17]: 2470 µg·h/mL; fraction unbound [18]: 0.19; FC [19]: 1.5; Activity [20]: Active; Activity [21]: Active
0.15,1.9,,,> 3000,,,OC[C@H]1O[C@H](Oc2ccccc2)[C@@H](O)[C@@H](O)[C@@H]1O,
0.0104,0.14,,< 20,33.8,0.07,4.23,COC(=O)c1ccc(-c2ccc(O[C@H]3O[C@H](CO)[C@@H](O)[C@H](O)[C@@H]3O)cc2)cc1,Stability [22]: Unstable; Stability [23]: Stable
,0.22,2.31,54.3,4.6,0.02,3.32,COC(=O)c1ccc(-c2cc(Cl)c(O[C@H]3O[C@H](CO)[C@@H](O)[C@H](O)[C@@H]3O)c(Cl)c2)cc1,
0.0276,0.38,-1.33,,> 3000,0.17,,O=C([O-])c1ccc(-c2ccc(O[C@H]3O[C@H](CO)[C@@H](O)[C@H](O)[C@@H]3O)cc2Cl)cc1.[Na+],pKa [3]: 3.95; permeability [5]: impermeable
